This note sets out measurements from ChEMBL document CHEMBL4406897 (Bioorg Med Chem, 2019).

What is called pIC50 is the negative decadic logarithm of the IC50, by convention in mol/L. In general, pKi refers to the negative decadic logarithm of the Ki, by convention in mol/L.

The subject of data set [1] is Plasmodium falciparum. Briefly: Antimalarial activity against Plasmodium falciparum TM4/8.2 infected in human erythrocytes assessed as reduction in [3H]-hypoxanthine incorporation pretreated for 24 hrs followed by [3H]-hypoxanthine addition measured after 18 hrs by liquid scintillation counting method. Type of data set: functional, organism-based.
A further data set relates to Vero. Briefly: Cytotoxicity against African green monkey Vero cells by sulforhodamine B assay. Type of data set: cell-based. The note with it: Chlorocebus sabaeus. (The SRB assay estimates cell density from bound dye.)
Data set [2] has as its system Plasmodium falciparum. The data set is described as follows: Antimalarial activity against pyrimethamine-resistant Plasmodium falciparum V1/S expressing Dihydrofolate reductase N51I/C59R/S108N/I164L mutant infected in human erythrocytes assessed as reduction in [3H]-hypoxanthine incorporation pretreated for 18 hrs followed by [3H]-hypoxanthine addition measured after 24 hrs by liquid scintillation counting method. Type of data set: functional, organism-based. In short, it runs like this: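 P. falciparum V1/S kept in continuous culture in human erythrocytes at 37 °C under 3% CO2. Growth inhibition was read as [3H]-hypoxanthine incorporation.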

In data set [3] the target is T1, Dihydrofolate reductase (Homo sapiens, UniProt P00374).
T1 sequence (P00374 whole entry): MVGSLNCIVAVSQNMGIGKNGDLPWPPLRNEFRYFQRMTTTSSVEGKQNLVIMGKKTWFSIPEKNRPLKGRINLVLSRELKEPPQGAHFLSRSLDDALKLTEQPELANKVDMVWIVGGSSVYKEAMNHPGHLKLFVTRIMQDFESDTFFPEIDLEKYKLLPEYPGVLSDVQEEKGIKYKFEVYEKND
Briefly: Inhibition of human dihydrofolate reductase using dihydrofolate as substrate in presence of NADPH by UV-vis spectrophotometry analysis. The note with it: for pKi: read-out: Ki.

A short description of data set [4]: Competitive inhibition of Plasmodium falciparum dihydrofolate reductase N51I/C59R/S108N/I164L quadruple mutant expressed in Escherichia coli BL21(DE3)pLysS using dihydrofolate as substrate in presence of NADPH by UV-vis spectrophotometry analysis. The method in brief: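 Quadruple-mutant PfDHFR expressed from a pET plasmid in E. coli BL21(DE3)pLysS, induced with 0.4 mM IPTG at 20 °C for 20 h. Cells lysed by French press at 18,000 psi. Enzyme purified on methotrexate-Sepharose in 20 mM potassium phosphate pH 7.0 with 50 mM KCl, 10 mM DTT, 0.1 mM EDTA and 20% glycerol. Activity read spectrophotometrically at 25 °C. Ki measured in microplate format, assuming competitive inhibition.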

The nature of data set [5]: Competitive inhibition of wild type Plasmodium falciparum dihydrofolate reductase expressed in Escherichia coli BL21(DE3)pLysS using dihydrofolate as substrate in presence of NADPH by UV-vis spectrophotometry analysis. The method in brief: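 Wild-type PfDHFR expressed from pET plasmid after 0.4 mM IPTG induction at 20 °C for 20 h. Cells lysed by French press at 18,000 psi. Enzyme purified on methotrexate-Sepharose in 20 mM potassium phosphate pH 7.0 with 0.1 mM EDTA, 10 mM DTT, 50 mM KCl and 20% glycerol. Activity read spectrophotometrically at 25 °C. Ki measured in microplate format, assuming competitive inhibition.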

Data set [6] in a line: Selectivity ratio of IC50 for African green monkey Vero cells to IC50 for Plasmodium falciparum TM4/8.2 infected in human erythrocytes. The format is toxicity, cell-based. Particulars: read-out: Ratio IC50; call rule not given here.
Data set [7] has as its system dihydrofolate reductase. Briefly: Selectivity ratio of Ki for human dihydrofolate reductase to Ki for wild type Plasmodium falciparum TM4/8.2 dihydrofolate reductase. Type of data set: toxicity. Particulars: read-out: Ratio Ki.
The test system of data set [8] is Plasmodium falciparum. The data set is described as follows: Ratio of compound IC50 to pyrimethamine IC50 for antimalarial activity against Plasmodium falciparum TM4/8.2 infected in human erythrocytes. The format is functional.
Data set [9] relates to Plasmodium falciparum. The data set is described as follows: Ratio of compound IC50 to pyrimethamine IC50 for antimalarial activity against Plasmodium falciparum V1/S infected in human erythrocytes. The format is functional.
Data set [10] has as its system dihydrofolate reductase. The data set is described as follows: Selectivity ratio of Ki for human dihydrofolate reductase to Ki for Plasmodium falciparum dihydrofolate reductase N51I/C59R/S108N/I164L quadruple mutant. The note with it: read-out: Ratio Ki. Type of data set: toxicity.
Data set [11] is described as follows: Selectivity ratio of IC50 for African green monkey Vero cells to IC50 for Plasmodium falciparum V1/S infected in human erythrocytes. Type of data set: toxicity, cell-based. The note with it: read-out: Ratio IC50.

pIC50, pKi: −log10 of the molar value.

For `Cl.Nc1nc(N)c(-c2cccc(Cl)c2)c(CCc2ccccc2OCCCc2ccccc2)n1`, the pIC50 in the data set with Plasmodium falciparum [1] was 5.20; in the data set on Vero, 6.19; with Plasmodium falciparum [2] it was 5.26. In addition, the Ki entry on Dihydrofolate reductase [3] is on record as “Active”.
As for `Cl.Nc1nc(N)c(-c2cccc(Cl)c2)c(CCCCCOc2ccccc2)n1`, the figures for the negative-log IC50 (pIC50) in the data set with Plasmodium falciparum [1], in the data set on Vero and with Plasmodium falciparum [2] were 6.37, 5.14 and 5.04, respectively. The results for the pKi (in data set [4]; on Dihydrofolate reductase [3]) were 8.49 and 7.73, respectively.
In the case of `Cl.Nc1nc(N)c(-c2ccccc2)c(COc2cccc(OCCCC(=O)O)c2)n1`, the negative logarithm of the IC50 (pIC50) with Plasmodium falciparum [1] was 5.28; in the data set on Vero, less than 4.30; in the data set with Plasmodium falciparum [2] it was 4.51. In addition, the pKi at Dihydrofolate reductase [3] was 6.26.
As to `Cl.Nc1nc(N)c(-c2cccc(Cl)c2)c(CCCOc2cccc(OCCCC(=O)O)c2)n1`, the pIC50 in the data set with Plasmodium falciparum [1] was 7.31; in the data set with Vero it was less than 5.00; in the data set on Plasmodium falciparum [2] it was 6.36. Also, the results for the pKi (in data set [4]; at Dihydrofolate reductase [3]) were 9.01 and 7.71, respectively.
Consider `Cl.Nc1nc(N)c(-c2ccccc2)c(CCCCOc2ccccc2)n1`, for which the values for the pIC50 in the data set with Plasmodium falciparum [1], with Vero and in the data set on Plasmodium falciparum [2] were 6.44, 4.81 and 4.95, respectively. In addition, the pKi is 8.76 in data set [4] and 7.31 at Dihydrofolate reductase [3].
Turning to `Cl.Nc1nc(N)c(-c2ccccc2)c(CCCOc2cccc(OCCCC(=O)O)c2)n1`, the negative-log IC50 (pIC50) with Plasmodium falciparum [1] was 7.28; in the data set on Vero it was less than 4.60; in the data set on Plasmodium falciparum [2], 6.27. In addition, the results for the pKi (in [4]; at Dihydrofolate reductase [3]) were 8.90 and 7.54, respectively.
On to `CCc1nc(N)nc(N)c1-c1ccc(Cl)cc1` [PYRIMETHAMINE], for which the results for the pKi in data set [4] and in [5] were 6.41 and 9.22, respectively. Also, the negative logarithm of the IC50 (pIC50) with Plasmodium falciparum [2] is less than 4.00.
Regarding `Cl.Nc1nc(N)c(-c2ccccc2)c(CCCCOc2cccc(OCC(=O)O)c2)n1`, the values for the pIC50 in the data set on Plasmodium falciparum [1], with Vero and in the data set on Plasmodium falciparum [2] were 7.24, less than 6.00 and less than 6.00, respectively. The pKi in data set [4] is 8.98; on Dihydrofolate reductase [3], 7.34; in [5] it was 9.30. The figures for the selectivity ratio (in data set [6]; in the data set with dihydrofolate reductase [7]; in the data set with dihydrofolate reductase [10]) were more than 17.2, 91.9 and 44.2, respectively. In addition, the results for the “Ratio IC50” value in the data set on Plasmodium falciparum [8] and in the data set with Plasmodium falciparum [9] were 0.73 and 0.01, respectively.
As for `Cl.Nc1nc(N)c(-c2ccccc2)c(COc2cccc(OCC(=O)O)c2)n1`, the results for the pIC50 in the data set on Plasmodium falciparum [1], in the data set with Vero and in the data set on Plasmodium falciparum [2] were 4.28, less than 4.00 and less than 4.00, respectively. Moreover, on Dihydrofolate reductase [3], the pKi is 6.29.
In the case of `Cl.Nc1nc(N)c(-c2cccc(Cl)c2)c(CCCCOc2ccccc2)n1`, the pIC50 with Plasmodium falciparum [1] is 6.47; in the data set on Vero it was 5.29; with Plasmodium falciparum [2], 5.16. Besides, the pKi in data set [4] was 8.83; on Dihydrofolate reductase [3], 7.89.
On the same counts, the results for `Cl.Nc1nc(N)c(-c2ccccc2)c(CCCCOc2cccc(OCCCC(=O)O)c2)n1` are 7.15, less than 4.00, 5.41, 8.91 and 7.46.
Take `Cl.Nc1nc(N)c(-c2cccc(Cl)c2)c(CCCCOc2cccc(OCCCC(=O)O)c2)n1`: the pIC50 was 7.29 in the data set on Plasmodium falciparum [1], less than 4.00 in the data set with Vero and 5.52 in the data set with Plasmodium falciparum [2]. The negative-log Ki (pKi) in [4] was 9.03; on Dihydrofolate reductase [3], 7.66.
As to `Cl.Nc1nc(N)c(-c2ccccc2)c(CCc2ccccc2OCCCc2ccccc2)n1`, the pIC50 was 5.17 in the data set on Plasmodium falciparum [1], 5.30 in the data set on Vero and 5.21 in the data set on Plasmodium falciparum [2]. Further, on Dihydrofolate reductase [3], the negative-log Ki (pKi) is 7.56.
On the same counts, the results for `Cl.Nc1nc(N)c(-c2cccc(Cl)c2)c(COc2cccc(OCC(=O)O)c2)n1` are 5.22, less than 5.00, 4.94 and 7.28.
`Cl.Nc1nc(N)c(-c2cccc(Cl)c2)c(CCc2ccccc2OCc2ccccc2)n1`: the negative-log IC50 (pIC50) in the data set with Plasmodium falciparum [1] is 5.71; with Vero, 6.40; in the data set on Plasmodium falciparum [2] it was 5.32. The values for the pKi (in [4]; at Dihydrofolate reductase [3]) were 8.51 and 7.84, respectively.
Regarding `CCc1nc(N)nc(N)c1-c1ccccc1`, the pIC50 with Plasmodium falciparum [1] was 6.14; in the data set on Plasmodium falciparum [2] it was less than 4.30. In addition, the negative-log Ki (pKi) at Dihydrofolate reductase [3] was 7.98.
In the case of `Cl.Nc1nc(N)c(-c2ccccc2)c(CCCOc2cccc(OCC(=O)O)c2)n1`, the figures for the pIC50 in the data set on Plasmodium falciparum [1], with Vero and in the data set with Plasmodium falciparum [2] were 7.15, less than 5.00 and 5.57, respectively. Moreover, the values for the pKi (in data set [4]; at Dihydrofolate reductase [3]) were 9.30 and 7.74, respectively.
On to `CCOC(=O)CCCOc1ccccc1CCc1nc(N)nc(N)c1-c1ccccc1.Cl`, for which the pIC50 in the data set with Plasmodium falciparum [1] was 5.90; with Vero, less than 5.00; in the data set with Plasmodium falciparum [2], less than 5.00. Also, the pKi at Dihydrofolate reductase [3] was 7.49.
For the compound `Cl.Nc1nc(N)c(-c2cccc(Cl)c2)c(CCCOc2ccccc2)n1`, the negative logarithm of the IC50 (pIC50) in the data set with Plasmodium falciparum [1] is 6.77; in the data set with Vero, 6.33; with Plasmodium falciparum [2] it was 5.47. Moreover, the negative-log Ki (pKi) in data set [4] was 8.94; on Dihydrofolate reductase [3], 8.06; in [5], 9.62. In addition, the selectivity ratio was found to be 2.76 in data set [6], 36.3 in the data set on dihydrofolate reductase [7], 7.52 with dihydrofolate reductase [10] and 0.14 in [11]. Also, the “Ratio IC50” value came out at 2.13 in the data set on Plasmodium falciparum [8] and 0.03 in the data set with Plasmodium falciparum [9].
In the case of `Cl.Nc1nc(N)c(-c2ccccc2)c(CCCCCOc2ccccc2)n1`, the values for the negative-log IC50 (pIC50) in the data set on Plasmodium falciparum [1], in the data set with Vero and in the data set with Plasmodium falciparum [2] were 6.42, 5.10 and 5.10, respectively. Moreover, the pKi in [4] was 8.44; on Dihydrofolate reductase [3], 7.48; in data set [5] it was 9.52. Further, the selectivity ratio in data set [6] came to 20.8; in the data set with dihydrofolate reductase [7], 110; in the data set with dihydrofolate reductase [10], 9.11; in [11] it was 1. Further, the results for the “Ratio IC50” value in the data set on Plasmodium falciparum [8] and in the data set on Plasmodium falciparum [9] were 4.75 and 0.08, respectively.
As for `Cl.Nc1nc(N)c(-c2cccc(Cl)c2)c(CCCOc2cccc(OCC(=O)O)c2)n1`, the values for the pIC50 in the data set on Plasmodium falciparum [1], in the data set on Vero and in the data set on Plasmodium falciparum [2] were 7.32, less than 4.30 and 6.37, respectively. The pKi in data set [4] was 9.39; on Dihydrofolate reductase [3], 7.87.
Consider `Cl.Nc1nc(N)c(-c2ccccc2)c(CCCOc2ccccc2)n1`, for which the values for the negative-log IC50 (pIC50) with Plasmodium falciparum [1], in the data set with Vero and in the data set on Plasmodium falciparum [2] were 6.89, 5.86 and 4.82, respectively. Further, the pKi in [4] is 8.86; at Dihydrofolate reductase [3] it was 7.90.
In the case of `Cl.Nc1nc(N)c(-c2ccccc2)c(CCc2ccccc2OCc2ccccc2)n1`, the negative logarithm of the IC50 (pIC50) was 6.19 with Plasmodium falciparum [1], 5.73 with Vero and 5.36 in the data set with Plasmodium falciparum [2]. For the same compound, the pKi at Dihydrofolate reductase [3] was 7.66.
`Cl.Nc1nc(N)c(-c2cccc(Cl)c2)c(CCCCOc2cccc(OCC(=O)O)c2)n1`: the pIC50 is 7.37 in the data set on Plasmodium falciparum [1], less than 4.30 in the data set on Vero and 5.85 with Plasmodium falciparum [2]. Moreover, the figures for the pKi (in [4]; on Dihydrofolate reductase [3]) were 9.14 and 7.87, respectively.
Turning to `CCOC(=O)CCCOc1ccccc1CCc1nc(N)nc(N)c1-c1cccc(Cl)c1`, the negative logarithm of the IC50 (pIC50) in the data set on Plasmodium falciparum [1] was 6.15; in the data set with Vero, 5.09; in the data set with Plasmodium falciparum [2], 5.28. Moreover, the pKi on Dihydrofolate reductase [3] is 7.63.
On the same counts, the results for `Cl.Nc1nc(N)c(-c2cccc(Cl)c2)c(COc2cccc(OCCCC(=O)O)c2)n1` are 5.74, less than 4.00, 5.21 and 7.13.
